According to ChEMBL document CHEMBL3351252, “Design, synthesis, and structure-activity relationship studies of a series of [4-(4-carboxamidobutyl)]-1-arylpiperazines: insights into structural features contributing to dopamine D3 versus D2 receptor subtype selectivity” (J Med Chem, 2014):
The source made the active and inactive calls. The rule behind the calls is not given here.

Tests used:
D(2) dopamine receptor [1] = biological target: T1, D(2) dopamine receptor (Homo sapiens, UniProt P14416); assay: Inverse agonist activity at human D2LR expressed in CHO-K1 cells assessed as inhibition of basal activity by beta-galactosidase based beta-arrestin recruitment assay; type: cell-based
T1 sequence (P14416 whole entry, the tested form may be a part): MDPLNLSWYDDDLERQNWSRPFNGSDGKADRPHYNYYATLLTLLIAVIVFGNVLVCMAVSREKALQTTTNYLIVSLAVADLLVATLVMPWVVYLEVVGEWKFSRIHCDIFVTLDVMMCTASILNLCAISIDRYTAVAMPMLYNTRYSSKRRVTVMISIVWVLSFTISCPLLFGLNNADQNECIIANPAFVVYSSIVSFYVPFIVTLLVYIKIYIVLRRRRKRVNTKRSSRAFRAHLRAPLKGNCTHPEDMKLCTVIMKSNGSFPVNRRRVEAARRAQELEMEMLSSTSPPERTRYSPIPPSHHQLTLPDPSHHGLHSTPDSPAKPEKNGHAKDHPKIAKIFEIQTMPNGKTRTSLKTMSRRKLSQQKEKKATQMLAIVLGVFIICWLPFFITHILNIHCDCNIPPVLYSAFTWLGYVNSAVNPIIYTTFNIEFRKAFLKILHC
Outline: (§1)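 CHO-K1 cells expressing human D2L receptor, β-arrestin/β-galactosidase fragment-complementation assay. Cells plated 2500/well and grown 48 h at 37 °C. Test compounds given at 11 half-log points from 5 μM, 120 min at 37 °C. Detection reagent added and chemiluminescence read. Results given as % stimulation or inhibition of basal luminescence. Compounds counterscreened for β-gal inhibition.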

D(2) dopamine receptor [2] = biological target: T1, D(2) dopamine receptor; assay: Agonist activity at human D2LR expressed in CHO-K1 cells assessed as stimulation of basal activity by beta-galactosidase based beta-arrestin recruitment assay; type: cell-based; outline: as §1
D(3) dopamine receptor [3] = biological target: T2, D(3) dopamine receptor (Homo sapiens, UniProt P35462); assay: Antagonist activity against D3R in human U2OS cells assessed as inhibition of (+)-PD128907-induced beta-arrestin translocation by beta-galactosidase based beta-arrestin recruitment assay; type: cell-based
T2 sequence (P35462 whole entry): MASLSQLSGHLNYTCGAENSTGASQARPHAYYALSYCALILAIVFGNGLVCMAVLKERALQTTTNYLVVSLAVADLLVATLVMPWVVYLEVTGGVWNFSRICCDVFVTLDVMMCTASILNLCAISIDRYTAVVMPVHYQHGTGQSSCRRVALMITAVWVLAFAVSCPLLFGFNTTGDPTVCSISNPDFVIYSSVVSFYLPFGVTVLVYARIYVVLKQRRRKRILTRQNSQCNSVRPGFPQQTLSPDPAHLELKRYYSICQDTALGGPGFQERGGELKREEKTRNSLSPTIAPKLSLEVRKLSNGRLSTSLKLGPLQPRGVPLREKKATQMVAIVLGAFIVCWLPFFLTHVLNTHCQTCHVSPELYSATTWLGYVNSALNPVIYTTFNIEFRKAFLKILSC

Homo sapiens [4] = species: Homo sapiens; assay: Selectivity index, ratio of IC50 for human D2LR to IC50 for human D3R by beta-galactosidase based beta-arrestin recruitment assay
D(3) dopamine receptor [5] = biological target: T2, D(3) dopamine receptor; assay: Displacement of [125I]IABN from wild type human D3R expressed in HEK293 cell membranes by gamma counting method
Outline: (§2)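 Membranes from HEK 293 cells stably expressing receptor, prepared in 50 mM Tris-HCl pH 7.4/10 mM EDTA/150 mM NaCl and stored at −80 °C. […] Nonspecific binding defined with 2 μM (+)-butaclamol. Filtered, gamma counted. IC50 from single-site nonlinear regression, converted to Ki.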

D(2) dopamine receptor [6] = biological target: T1, D(2) dopamine receptor; assay: Displacement of [125I]IABN from wild type human D2R expressed in HEK293 cell membranes by gamma counting method
D(3) dopamine receptor [7] = biological target: T2, D(3) dopamine receptor; assay: Displacement of [125I]IABN from chimeric human D3 receptor possessing extracellular loop II of D2 receptor expressed in HEK293 cell membranes by gamma counting method; outline: as §2
D(2) dopamine receptor [8] = biological target: T1, D(2) dopamine receptor; assay: Displacement of [125I]IABN from chimeric human D2 receptor possessing extracellular loop II of D3 receptor expressed in HEK293 cell membranes by gamma counting method
D(3) dopamine receptor [9] = biological target: D(3) dopamine receptor (Homo sapiens, UniProt P35462, S182I); assay: Displacement of [125I]IABN from human D3R S182I mutant expressed in HEK293 cell membranes by gamma counting method; outline: as §2
Chain of D(3) dopamine receptor (Homo sapiens, UniProt P35462, S182I) (P35462 as listed by the source S182I): as the sequence (P35462 whole entry) above, with G9S, S182I counted along it

D(3) dopamine receptor [10] = biological target: D(3) dopamine receptor (Homo sapiens, UniProt P35462, E90A); assay: Displacement of [125I]IABN from human D3R E90A mutant expressed in HEK293 cell membranes by gamma counting method; outline: as §2
Chain of D(3) dopamine receptor (Homo sapiens, UniProt P35462, E90A) (P35462 as listed by the source E90A): as the sequence (P35462 whole entry) above, with G9S, E90A counted along it

D(3) dopamine receptor [11] = biological target: D(3) dopamine receptor (Homo sapiens, UniProt P35462, E90Q); assay: Displacement of [125I]IABN from human D3R E90Q mutant expressed in HEK293 cell membranes by gamma counting method; outline: as §2
Chain of D(3) dopamine receptor (Homo sapiens, UniProt P35462, E90Q) (P35462 as listed by the source E90Q): as the sequence (P35462 whole entry) above, with G9S, E90Q counted along it

D(2) dopamine receptor [12] = biological target: T1, D(2) dopamine receptor; assay: Agonist activity at human D2R expressed in CHO cells assessed as stimulation of mitogenesis at 10 uM after 24 hrs by [3H]thymidine uptake assay relative to quinpirole; type: cell-based
Outline: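 CHOp-D2 cells grown 48–72 h, then serum-starved 24 h. Exposed to 10 μM compound in serum-free α-MEM for 24 h at 37 °C. Pulsed 2 h with 0.25 μCi [3H]thymidine, trypsinized, filtered and counted. Stimulation expressed relative to maximal quinpirole. Two independent experiments.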

D(2) dopamine receptor [13] = biological target: T1, D(2) dopamine receptor; assay: Agonist activity against human D2R expressed in HEK293 cells assessed as inhibition of forskolin-induced adenyl cyclase activity at 10 times Ki relative to quinpirole; type: functional, cell-based
Outline: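 Whole HEK 293 cells expressing human D2R, prelabelled with [2,8-3H]adenine for 75 min at 37 °C, then given 0.1 mM IBMX. […] Stopped with TCA. [3H]cAMP separated on Dowex/alumina. Inhibition normalized to 1 μM quinpirole. Mean ± SEM of ≥3 experiments.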

D(3) dopamine receptor [14] = biological target: T2, D(3) dopamine receptor; details: CHO, 1 uM
D(2) dopamine receptor [15] = biological target: T1, D(2) dopamine receptor; details: CHO, 1 uM
D(3) dopamine receptor [16] = biological target: T2, D(3) dopamine receptor; details: CHO, 10 uM
D(2) dopamine receptor [17] = biological target: T1, D(2) dopamine receptor; assay: Antagonist activity against human D2LR expressed in CHOK1 cells assessed as inhibition of pergolide-induced beta-arrestin translocation by beta-galactosidase based beta-arrestin recruitment assay; type: cell-based, CHO-K1
Homo sapiens [18] = species: Homo sapiens; assay: Selectivity index, ratio of Ki for human D2LR to Ki or human D3R
D(3) dopamine receptor [19] = biological target: T2, D(3) dopamine receptor; assay: Displacement of [125I]IABN from human D3R expressed in HEK293 cell membranes by gamma counting method
D(2) dopamine receptor [20] = biological target: T1, D(2) dopamine receptor; assay: Displacement of [125I]IABN from human D2LR expressed in HEK293 cell membranes by gamma counting method
D(2) dopamine receptor [21] = biological target: T1, D(2) dopamine receptor; assay: Antagonist activity against human D2R expressed in CHO cells assessed as inhibition of quinpirole-induced mitogenesis after 24 hrs by [3H]thymidine uptake assay; type: cell-based
Outline: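 Serum-starved CHOp-D2 or CHOp-D3 cells given serial dilutions of test compound plus quinpirole (30 nM final). Incubated at 37 °C for 24 h (D2) or 16 h (D3). Then 2 h [3H]thymidine pulse, filtration and counting.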

SMILES | inhibition (D(2) dopamine receptor [1]) | Activity (D(2) dopamine receptor [2]) | IC50 (D(3) dopamine receptor [3]) [nM] | Ratio IC50 (Homo sapiens [4]) | inhibition (D(2) dopamine receptor [13]) [%] | IC50 (D(2) dopamine receptor [17]) [nM] | Ratio Ki (Homo sapiens [18]) | Ki (D(3) dopamine receptor [19]) [nM] | Ki (D(2) dopamine receptor [20]) [nM] | other results
CC(C)(C)c1nc(N2CCN(CCCCNC(=O)c3cn4ccccc4n3)CC2)cc(C(F)(F)F)n1 | inactive | inactive | 0.6 | 435 | -1.9 |  |  |  |  | Ki (D(3) dopamine receptor [5]): 8.4 nM; Ki (D(2) dopamine receptor [6]): 702 nM; Ki (D(3) dopamine receptor [7]): 40 nM; Ki (D(2) dopamine receptor [8]): 148 nM; Ki (D(3) dopamine receptor [9]): 12 nM; Ki (D(3) dopamine receptor [10]): 13 nM; Ki (D(3) dopamine receptor [11]): 20 nM; Activity (D(2) dopamine receptor [12]): 0%; inhibition (D(3) dopamine receptor [14]): < 30%; inhibition (D(2) dopamine receptor [15]): < 30%; inhibition (D(3) dopamine receptor [16]): 40%
O=C(NCCCCN1CCN(c2ncnc3ccccc23)CC1)c1cn2ccccc2n1 | inactive | inactive | 409 | 0.6 | 19 | 248 | 4.5 |  |  | 
CC(C)(C)c1nc(N2CCN(CCCCNC(=O)c3cn4cccnc4n3)CC2)cc(C(F)(F)F)n1 | inactive | inactive | 0.4 | 93 | 9.2 | 37 | 36 |  |  | Activity (D(2) dopamine receptor [12]): < 1%
CC(C)(C)c1nc(N2CCN(CCCCNC(=O)c3sc4ncccc4c3N)CC2)cc(C(F)(F)F)n1 |  |  |  |  |  |  | 14 | 35 | 481 | 
CC(C)(C)c1cc(N2CCN(CCCCNC(=O)c3cn4ccccc4n3)CC2)nc(C(C)(C)C)n1 |  |  |  |  |  |  | 19 |  |  | 
CC(C)(C)c1nc(N2CCN(CCCCNC(=O)c3nc4ccccc4[nH]3)CC2)cc(C(F)(F)F)n1 | inactive | inactive | 8.5 | 35 | 5.6 | 301 | 78 | 4.3 | 336 | Activity (D(2) dopamine receptor [12]): < 20%; IC50 (D(2) dopamine receptor [21]): 490 nM
O=C(NCCCCN1CCN(c2ccnc3ccccc23)CC1)c1cn2ccccc2n1 | inactive | inactive | 52 | 3.1 | 1.4 | 161 | 29 | 20 |  | 
CN(C)Cc1cccc2nc(C(=O)NCCCCN3CCN(c4cc(C(F)(F)F)nc(C(C)(C)C)n4)CC3)cn12 | inactive | inactive |  | 9.7 |  |  | 11 |  |  | Ki (D(3) dopamine receptor [5]): 16 nM; Ki (D(2) dopamine receptor [6]): 245 nM; Ki (D(3) dopamine receptor [7]): 44 nM; Ki (D(2) dopamine receptor [8]): 176 nM; Ki (D(3) dopamine receptor [9]): 24 nM; Ki (D(3) dopamine receptor [10]): 12 nM; Ki (D(3) dopamine receptor [11]): 12 nM
N#Cc1cc(N2CCN(CCCCNC(=O)c3cn4ccccc4n3)CC2)cc(C(F)(F)F)c1 |  |  |  |  |  |  | 30 | 6.4 | 191 | 
O=C(NCCCCN1CCN(c2ccccc2)CC1)c1cn2ccccc2n1 |  |  |  |  |  |  | 18 | 10 | 178 | 
CC(C)(C)c1nc(N2CCN(CCCCNC(=O)c3cc4ccccc4[nH]3)CC2)cc(C(F)(F)F)n1 | inactive | inactive | 5.6 | 75 |  | 418 | 83 | 11 | 913 | 
CC(C)(C)c1nc(N2CCN(CCCCNC(=O)c3cc4cccnc4s3)CC2)cc(C(F)(F)F)n1 |  |  |  |  |  |  | 21 | 32 | 683 | 
COc1ccccc1N1CCN(CCCCNC(=O)c2cn3ccccc3n2)CC1 | inactive | inactive | 0.7 | 9.4 | 25 | 6.6 | 5.4 | 3.5 | 19 | Activity (D(2) dopamine receptor [12]): < 20%; IC50 (D(2) dopamine receptor [21]): 26 nM
CC(C)(C)c1cc(N2CCN(CCCCNC(=O)c3cn4ccccc4n3)CC2)cc(C(C)(C)C)c1 |  |  |  |  |  |  | 11 | 124 | 1300 | 
O=C(NCCCCN1CCN(c2cccc(C(F)(F)F)c2)CC1)c1cn2ccccc2n1 | inactive | inactive | 1.8 | 33 | 32 | 60 | 56 | 2.9 | 162 | 
O=C(NCCCCN1CCN(c2ccc3ccccc3n2)CC1)c1cn2ccccc2n1 |  |  |  |  |  |  | 20 | 77 | 1560 | 
Cc1nc(N2CCN(CCCCNC(=O)c3cn4ccccc4n3)CC2)cc(C(F)(F)F)n1 |  |  |  |  |  |  | 12 | 2010 | 24900 | 
CC(C)(C)c1nc(N2CCN(CCCCNC(=O)[C@H]3CC[C@H](c4ccccc4)CC3)CC2)cc(C(F)(F)F)n1 | inactive | inactive |  |  |  |  |  |  |  | inhibition (D(3) dopamine receptor [14]): < 30%; inhibition (D(2) dopamine receptor [15]): < 30%; inhibition (D(3) dopamine receptor [16]): 40%
CC(C)(C)c1nc(N2CCN(CCCCNC(=O)c3cn4ccncc4n3)CC2)cc(C(F)(F)F)n1 | inactive | inactive | 0.3 | 163 |  | 49 | 56 |  |  | Activity (D(2) dopamine receptor [12]): < 20%; inhibition (D(3) dopamine receptor [14]): < 30%; inhibition (D(2) dopamine receptor [15]): < 30%; inhibition (D(3) dopamine receptor [16]): 40%
CC(C)(C)c1nc(N2CCN(CCCCNC(=O)c3cn4nc(Cl)ccc4n3)CC2)cc(C(F)(F)F)n1 | inactive | inactive |  |  |  | 22 |  |  |  | Activity (D(2) dopamine receptor [12]): < 1%
Cc1cc(N2CCN(CCCCNC(=O)c3cn4ccccc4n3)CC2)nc(C(F)(F)F)n1 |  |  |  |  |  |  | 25 | 148 | 3650 | 
